Each structure is given as a SMILES string. A value given as a limit tells only on which side of the number the result lay.

Holding throughout (type): tissue-based
In experiment [1] the target is T1, 5-hydroxytryptamine receptor 1A (Rattus norvegicus) (UniProt P19327).
T1 sequence (whole entry): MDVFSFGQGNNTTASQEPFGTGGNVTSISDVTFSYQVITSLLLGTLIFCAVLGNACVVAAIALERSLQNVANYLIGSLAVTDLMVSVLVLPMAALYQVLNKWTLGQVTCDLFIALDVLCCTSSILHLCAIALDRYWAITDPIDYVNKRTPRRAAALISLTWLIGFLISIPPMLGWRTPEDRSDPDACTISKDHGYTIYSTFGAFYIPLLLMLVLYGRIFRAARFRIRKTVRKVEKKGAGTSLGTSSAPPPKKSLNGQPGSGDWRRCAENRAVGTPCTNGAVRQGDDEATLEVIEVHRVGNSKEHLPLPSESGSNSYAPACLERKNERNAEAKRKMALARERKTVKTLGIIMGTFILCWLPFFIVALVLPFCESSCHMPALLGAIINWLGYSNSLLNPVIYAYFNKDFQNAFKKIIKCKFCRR
The experiment in a line: Hill coefficient in rat brain 5-hydroxytryptamine 1A assay.

The target of experiment [2] is T2, 5-hydroxytryptamine receptor 1A (Rattus norvegicus, UniProt P19327).
T2 sequence (P19327 whole entry): T1 sequence (whole entry)
The experiment in a line: Evaluated for binding affinity towards 5-hydroxytryptamine 1A receptor in rat brain.

In experiment [3] the target is T2, 5-hydroxytryptamine receptor 1A. The experiment in a line: Binding affinity towards 5-hydroxytryptamine 1A receptor in rat brain. Summed up: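 Rat hippocampal membranes (male Sprague-Dawley, ca. 220 g), homogenized in 50 mM Tris-HCl/0.5 mM EDTA/10 mM MgSO4, washed, preincubated 15 min at 37 °C; 0.1 nM [3H]8-OH-DPAT with 4 mg wet tissue in Tris pH 7.7 with pargyline, ascorbate; eleven competitor concentrations; 37 °C 20 min; nonspecific with 1 μM 8-OH-DPAT; filtration, scintillation counting; Ki by Cheng–Prusoff.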

`O=C(NCCCCN1CCN(c2ncccn2)CC1)c1ccccc1` returned a Hill coefficient in experiment [1] of 0.79. This compound also returned a Ki in experiment [2] of 60 nM.

With `O=C1c2ccccc2C(=O)N1CCCN1CCN(c2ccccc2)CC1`, the Hill coefficient in experiment [1] turned out to be 0.99. The same compound came in with a Ki in experiment [2] of 200 nM.

As to `NCCCCN1CCN(c2ccccc2)CC1`, the Ki in experiment [2] is > 6000 nM.

`O=C1c2ccccc2C(=O)N1CCCCN1CCN(c2ccccc2)CC1`: in experiment [1], the Hill coefficient is 0.99. In experiment [2], this compound showed a Ki of 10 nM.

Regarding `O=C1c2ccccc2C(=O)N1CCN1CCN(c2ccccc2)CC1`, the inhibitory constant (Ki) in experiment [2] was > 10000 nM.

With `Clc1cccc(N2CCNCC2)c1` [CHLOROPHENYLPIPERAZINE], the Hill coefficient in experiment [1] was determined as 0.91. Further, the inhibition constant Ki in experiment [2] worked out at 130 nM.

Compound `CC(=O)NCCCCN1CCN(c2ccccc2)CC1` displayed a Hill coefficient in experiment [1] of 0.99. Besides, the Ki in experiment [2] was 250 nM.

Compound `COc1ccccc1N1CCN(CCCCNC(=O)c2ccccc2)CC1` showed a Hill coefficient in experiment [1] of 0.88. This compound registered a Ki in experiment [2] of 2 nM.

`CC1(C)CC(=O)N(CCCCN2CCN(c3ncccn3)CC2)C(=O)C1`: the Hill coefficient in experiment [1] was 1.

In experiment [1], `COc1ccc(Cl)cc1N1CCNCC1` came in with a Hill coefficient of 0.97. Further, the affinity in experiment [2] corresponds to a Ki of 870 nM.

In experiment [1], `O=C(NCCCCN1CCN(c2ccccc2)CC1)c1ccccc1` yielded a Hill coefficient of 0.82. The compound also returned an inhibition constant (Ki) in experiment [3] of 11 nM.

Take `COc1ccccc1N1CCNCC1`: the Hill coefficient in experiment [1] is 0.88. In experiment [2], the Ki amounted to 68 nM.

`FC(F)(F)c1cccc(N2CCNCC2)c1` yielded a Hill coefficient in experiment [1] of 0.97. In addition, in experiment [2], the Ki turned out to be 175 nM.

`c1ccc(N2CCNCC2)cc1` [PHENYLPIPERAZINE]: in experiment [1], the Hill coefficient stood at 0.95. Further, the inhibition constant (Ki) in experiment [2] came out at 380 nM.

As to `c1cnc(N2CCNCC2)nc1` [2-PIPERAZIN-1-YL-PYRIMIDINE], in experiment [1], the Hill coefficient came out at 0.95. Also, in experiment [2], the affinity corresponds to a Ki of 1410 nM.

`O=C1c2ccccc2C(=O)N1CCCCCN1CCN(c2ccccc2)CC1` came in with a Hill coefficient in experiment [1] of 0.91. The same compound registered a Ki in experiment [2] of 8.5 nM.

`O=C1c2ccccc2C(=O)N1CCCCN1CCN(c2ncccn2)CC1` showed a Hill coefficient in experiment [1] of 1.03. In experiment [2], this compound came in with a Ki of 36 nM.

As for `c1ccc(C2CCNCC2)cc1`, the Hill coefficient in experiment [1] was 0.97. For the same compound, the Ki in experiment [2] was found to be 1520 nM.

In the case of `O=C1c2ccccc2C(=O)N1CCCCN1CCN(c2cccc3ccccc23)CC1`, the Hill coefficient in experiment [1] was 1.16. The compound further gave a Ki in experiment [2] of 1 nM.

`c1ccc2cc(N3CCNCC3)ccc2c1` gave a Hill coefficient in experiment [1] of 1.02. Moreover, the Ki in experiment [2] stood at 2900 nM.

`c1ccc2c(N3CCNCC3)cccc2c1` yielded a Hill coefficient in experiment [1] of 0.85. The compound further displayed a Ki in experiment [2] of 11 nM.

Source of the values: ChEMBL document CHEMBL1123981, “Arylpiperazine derivatives as high-affinity 5-HT1A serotonin ligands” (J Med Chem, 1988).
